For one series, the system named is MCF7. The series can be described thus: Cytotoxicity against human MCF7 cells assessed as growth inhibition at 10^-5 M after 72 hrs by MTT assay relative to control. The series is classed as functional. Particulars: MCF7, 72 h, read-out: GI.
The subject of series [1] is MDA-MB-231. The experiment in a line: Cytotoxicity against human MDA-MB-231 cells assessed as growth inhibition at 10^-5 M after 72 hrs by MTT assay relative to control. The format is functional. Particulars: MDA-MB-231, 72 h, read-out: GI.
The test system of series [2] is A549. The experiment in a line: Cytotoxicity against human A549 cells assessed as growth inhibition at 10^-5 M after 72 hrs by MTT assay relative to control. The format is functional. The settings on record: A549, 72 h, read-out: GI.
A short description of series [3]: Cytotoxicity against human HCT116 cells assessed as growth inhibition at 10^-5 M after 72 hrs by MTT assay relative to control. The format is functional. Particulars: HCT-116, 72 h, read-out: GI.
The subject of a further series is HeLa. The experiment in a line: Cytotoxicity against human HeLa cells assessed as growth inhibition at 10^-5 M after 72 hrs by MTT assay relative to control. The format is functional. Particulars: read-out: GI.
Series [4] deals with A549. The experiment in a line: Cytotoxicity against human A549 cells assessed as growth inhibition after 72 hrs by MTT assay. The format is functional, cell-based. Particulars: A549, 72 h. In short, it runs like this:
(§1)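 MTT viability assay. Cells were seeded at 5000 per well, incubated overnight, then exposed to compound at a range of concentrations for 72 h. MTT was added from a 5 mg/mL stock for 4 h, and absorbance was read at 570 nm. IC50 (50% viability inhibition) was calculated by the logit method. Each concentration was run at least three times.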

In series [5] the test system is MDA-MB-231. The series can be described thus: Cytotoxicity against human MDA-MB-231 cells assessed as growth inhibition after 72 hrs by MTT assay. The series is classed as functional, cell-based. The settings on record: MDA-MB-231, 72 h. A digest of the protocol:
as §1

Series [6] can be described thus: Cytotoxicity against human HCT116 cells assessed as growth inhibition after 72 hrs by MTT assay. Particulars: HCT-116, 72 h. The format is functional, cell-based. In short, it runs like this:
as §1

Series [7] has as its system Lewis lung carcinoma cell line. The experiment in a line: Antitumor activity against mouse LLC cells allografted in C57BL/6 mouse assessed as tumor growth inhibition at 2.5 mg/kg, ip administered for 14 days measured on day 15 relative to control. The series is classed as functional. The settings on record: route intraperitoneal, read-out: TGI. A digest of the protocol: (§2)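 Female C57BL/6 mice (18–22 g) given 3 × 10^6 Lewis lung cancer cells subcutaneously in the right flank; dosing began 7 to 21 days after inoculation. Mice were randomized into groups of 10. Treatment was intraperitoneal daily for 14 days at 2.5, 5 or 10 mg/kg, with a saline control group. Tumors were excised and weighed when the mice were killed after 14 days.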

For series [8], the system named is Mus musculus. The experiment in a line: Toxicity in C57BL/6 mouse allografted with mouse LLC cells assessed as decrease in body weight at 2.5 mg/kg, ip administered for 14 days measured during compound dosing. The series is classed as organism-based. Details: dose 2.5 mg/kg, route intraperitoneal. The settings on record: in vivo, 336 h. A digest of the protocol: (§3)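 LLC-bearing female C57BL/6 mice (18–22 g; 3 × 10^6 cells s.c., right flank) were randomized into groups of 10 and dosed i.p. daily for 14 days, with a saline control. Body weight was recorded every day from the first treatment.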

Series [9] deals with A549. The experiment in a line: Cell cycle arrest in human A549 cells assessed as accumulation at S phase at 0.01 uM after 24 hrs by propidium iodide staining-based flow cytometric analysis relative to control. The format is functional. In short, it runs like this:
(§4)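 A549 cells (3 × 10^5 per well) were seeded overnight, then treated at 0, 0.01, 0.1 or 1 µM for 24 h. Cells were harvested, washed in cold PBS and fixed in cold 70% ethanol for at least 24 h. They were then RNase A-treated and stained with propidium iodide (50 µg/mL) at room temperature. DNA content was analysed by FACSCalibur flow cytometry.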

Series [10] concerns A549. The experiment in a line: Cell cycle arrest in human A549 cells assessed as accumulation at S phase at 0.1 uM after 24 hrs by propidium iodide staining-based flow cytometric analysis relative to control. The format is functional. A digest of the protocol: as §4
Series [11] has as its system A549. The experiment in a line: Cell cycle arrest in human A549 cells assessed as accumulation at S phase at 1 uM after 24 hrs by propidium iodide staining-based flow cytometric analysis relative to control. The format is functional. A digest of the protocol: as §4
The test system of series [12] is A549. The experiment in a line: Cell cycle arrest in human A549 cells assessed as accumulation at G0/G1 phase at 0.01 to 1 uM after 24 hrs by propidium iodide staining-based flow cytometric analysis. The series is classed as functional. Particulars: in the assay text read “S phase” for “G0/G1 phase”. In short, it runs like this: as §4
The subject of series [13] is A549. The experiment in a line: Cell cycle arrest in human A549 cells assessed as accumulation at G2/M phase at 0.01 to 1 uM after 24 hrs by propidium iodide staining-based flow cytometric analysis. The series is classed as functional. A digest of the protocol:
as §4

The subject of series [14] is A549. The series can be described thus: Induction of apoptosis in human A549 cells assessed as early apoptotic cells at 0.01 uM after 24 hrs by Annexin V and propidium iodide staining-based flow cytometric analysis (reference value: 8.2%). The series is classed as functional.
Series [15] relates to A549. The experiment in a line: Induction of apoptosis in human A549 cells assessed as late apoptotic cells at 0.01 uM after 24 hrs by Annexin V and propidium iodide staining-based flow cytometric analysis (reference value: 7.4%). The format is functional.
Series [16] relates to A549. The series can be described thus: Induction of apoptosis in human A549 cells assessed as dead cells at 0.01 uM after 24 hrs by Annexin V and propidium iodide staining-based flow cytometric analysis (reference value: 1.4%). The series is classed as functional.
The test system of series [17] is A549. The series can be described thus: Induction of apoptosis in human A549 cells assessed as viable cells at 0.01 uM after 24 hrs by Annexin V and propidium iodide staining-based flow cytometric analysis (reference value: 83%). The settings on record: A549, 24 h, read-out: Activity. The format is functional.
Series [18] has as its system A549. The experiment in a line: Induction of apoptosis in human A549 cells assessed as early apoptotic cells at 0.1 uM after 24 hrs by Annexin V and propidium iodide staining-based flow cytometric analysis (reference value: 8.2%). The format is functional.
The test system of series [19] is A549. The series can be described thus: Induction of apoptosis in human A549 cells assessed as late apoptotic cells at 0.1 uM after 24 hrs by Annexin V and propidium iodide staining-based flow cytometric analysis (reference value: 7.4%). The format is functional.
For series [20], the system named is A549. The experiment in a line: Induction of apoptosis in human A549 cells assessed as dead cells at 0.1 uM after 24 hrs by Annexin V and propidium iodide staining-based flow cytometric analysis (reference value: 1.4%). The series is classed as functional.
Series [21] deals with A549. The series can be described thus: Induction of apoptosis in human A549 cells assessed as viable cells at 0.1 uM after 24 hrs by Annexin V and propidium iodide staining-based flow cytometric analysis (reference value: 83%). The format is functional. Particulars: A549, 24 h, read-out: Activity.
In series [22] the test system is A549. The experiment in a line: Induction of apoptosis in human A549 cells assessed as early apoptotic cells at 1 uM after 24 hrs by Annexin V and propidium iodide staining-based flow cytometric analysis (reference value: 8.2%). The series is classed as functional.
For series [23], the system named is A549. The series can be described thus: Induction of apoptosis in human A549 cells assessed as late apoptotic cells at 1 uM after 24 hrs by Annexin V and propidium iodide staining-based flow cytometric analysis (reference value: 7.4%). The format is functional.
For series [24], the system named is A549. The experiment in a line: Induction of apoptosis in human A549 cells assessed as dead cells at 1 uM after 24 hrs by Annexin V and propidium iodide staining-based flow cytometric analysis (reference value: 1.4%). The format is functional.
Series [25] has as its system A549. The experiment in a line: Induction of apoptosis in human A549 cells assessed as viable cells at 1 uM after 24 hrs by Annexin V and propidium iodide staining-based flow cytometric analysis (reference value: 83%). The series is classed as functional. The settings on record: A549, 24 h, read-out: Activity.
The subject of series [26] is Lewis lung carcinoma cell line. The series can be described thus: Antitumor activity against mouse LLC cells allografted in ip dosed C57BL/6 mouse assessed as tumor growth inhibition administered for 14 days measured on day 15. The series is classed as functional, organism-based. In short, it runs like this:
as §2

The test system of series [27] is Lewis lung carcinoma cell line. The series can be described thus: Antitumor activity against mouse LLC cells allografted in C57BL/6 mouse assessed as tumor growth inhibition at 5 mg/kg, ip administered for 14 days measured on day 15 relative to control. The series is classed as functional. Particulars: route intraperitoneal, read-out: TGI. In short, it runs like this:
as §2

In series [28] the test system is Lewis lung carcinoma cell line. The experiment in a line: Antitumor activity against mouse LLC cells allografted in C57BL/6 mouse assessed as tumor growth inhibition at 10 mg/kg, ip administered for 14 days measured on day 15 relative to control. The format is functional. Particulars: route intraperitoneal, read-out: TGI. In short, it runs like this: as §2
The test system of series [29] is Mus musculus. The series can be described thus: Toxicity in C57BL/6 mouse allografted with mouse LLC cells assessed as change in body weight at 2.5 to 10 mg/kg, ip administered for 14 days measured during compound dosing. On the set-up: dose 2.5-10 mg/kg, route intraperitoneal. The format is organism-based. The settings on record: in vivo, 336 h. In short, it runs like this:
as §3

pIC50: −log10 of the molar value. The source made the active and inactive calls. The calls are words filed in the database; no cut-off is given here.

Turning to `COc1cccc2c1C(=O)c1c(O)c3c(c(O)c1C2=O)C[C@@](O)(C(=O)CO)C[C@@H]3O[C@H]1C[C@H](N)[C@H](O)[C@H](C)O1` [DOXORUBICIN], the inhibition of growth at 10 µM in the series on MCF7 was 84.9%; in the series on MDA-MB-231 [1] it was 89.3%; in the series with A549 [2], 92%; in [3] it was 79%; with HeLa it was 82%. For the same molecule, the pIC50 in the series with A549 [4] is 5.89; in the series with MDA-MB-231 [5] it was 5.81; in series [6] it was 6.32. Further, the inhibition in vivo at 2.5 mg/kg in series [7] was 52.5%. Further, the Activity result with Mus musculus [8] is “Toxic”.
For the molecule `COc1cc2cc(NC(=O)/C=C/c3ccc(Cl)cc3)c(=O)oc2cc1O`, the inhibition of growth at 10 µM with MCF7 stood at 70.1%; in the series with MDA-MB-231 [1], 70.8%; in the series with A549 [2], 87.9%; in [3], 64.3%; in the series with HeLa, 86.2%. The pIC50 was 6.60 in the series on A549 [4], 6.64 in the series with MDA-MB-231 [5] and 6.16 in [6]. For the same molecule, the Activity is on record as 9.2% with A549 [9]; 19.6% in the series with A549 [10]; 19.3% in the series with A549 [11]; 5.7% in the series on A549 [14]; 3.7% with A549 [15]; 4.3% in the series on A549 [16]. The Activity in the series with A549 [18] amounted to 8.3%; with A549 [19], 3.6%; in the series with A549 [20], 2.4%; in the series on A549 [22], 24.3%; in the series with A549 [23], 7.3%; in the series on A549 [24], 1.8%. Besides, in the series on Mus musculus [29], the Activity entry is given as “Non-toxic”. Moreover, the outcome in the series with A549 [12] was Active. In the series on A549 [13], the outcome was inactive. In addition, the viability at 0.01 µM in the series on A549 [17] was 86.4%. Besides, the viability at 0.1 µM in the series with A549 [21] is 85.7%. Further, the viability at 1 µM in the series with A549 [25] was determined as 66.5%. The TGI entry in series [26] is “Dose-dependent effect”. In addition, the inhibition in vivo at 2.5 mg/kg in series [7] was 18.1%. Besides, in series [27], the inhibition in vivo at 5 mg/kg was 33.6%. In [28], the inhibition in vivo at 10 mg/kg stood at 49.5%.

(Values after ChEMBL document CHEMBL3407428, “Synthesis, in vitro and in vivo antitumor activity of scopoletin-cinnamic acid hybrids” (Eur J Med Chem, 2015).)
